Screens deposited in PubChem by Broad Institute.
T cruzi repl – T. cruzi replication inhibition; T. cruzi beta-gal in NIH3T3, luminescence, 90 h; inhibition, % (no concentration beside the values); actives 1.4% (n = 300,000); AID 1885;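 active means mean inhibition across valid replicates above about 55%, limit read from the data; inconclusive means mean below that limit but half or more replicates reach it; inactive means mean below it, under half of replicates reach it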;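 further: signal also drops with host cell toxicity which is not excluded here; higher percent means less beta-gal luminescence so fewer parasites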
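Test system: β-gal T. cruzi (Tulahuen C4) inside NIH/3T3 cells / Quantity: 5,000 cells/well / Measured by: luminescence from GalScreen with 0.05% NP40, read after 60 min / Medium: DMEM plus 2% FBS / Measure: parasite load inhibition, % / Reagent: Tulahuen C4 trypomastigotes, 5000/well / Schedule: co-culture of at least 90 h after 3 h attachment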
PolyA inh – yeast polyadenylation inhibition; S. cerevisiae SKY197-pL101 polyadenylation reporter, beta-gal luminescence; efflux-impaired pdr1/pdr3 knockout yeast; score 100 = 6 SD above DMSO; activity score, % at 12 µM; actives 0.02% (n = 300,000); AID 1875;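 active means lowest replicate activity score at least 50, where 100 means six control SD above control mean; inconclusive means lowest score under 50 but half or more replicates reach 50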;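 further: yeast exposed to compound for 9 h at 30 °C; higher score means more reporter readthrough which indicates perturbed polyadenylation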
Beta apoptosis – blocks beta cell apoptosis; protection from apoptosis, % (no concentration beside the values); INS-1E cytokine-induced death, ATP luminescence, 48 h; percent of positive-control rescue, neutral wells zero; actives 0.8% (n = 300,000);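 active means Every replicate reaches about 75%, or at least half do and their mean reaches it too, limit read from the data; inconclusive means At least half of replicates reach the limit but their mean does not; inactive means Under half of replicates reach the limit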;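 further: higher means more ATP so stronger rescue from cytokine killing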
HIF act – HIF pathway transcriptional activation. U2OS HRE-luciferase reporter, luminescence; normalized: DMSO 0%, desferrioxamine 100%. activation, % at 7.5 µM (by protocol). actives 0.32% (n = 300,000). AID 1910;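 active means mean activation of at least 10% of the iron chelator positive control signal, with at least half of replicates also reaching 10%; inconclusive means mean and replicate majority disagree about reaching 10%; inactive means mean and most replicates under 10%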
CSC inhib – blocks cancer stem cells; AID 2717; cancer stem cell-like cells viability, luminescence; actives 1.1% (n = 300,000); inhibition, % at 7.5 µM; in the data active means inhibition above about 75%; inconclusive means no clear call, values can overlap the other calls; tested in HMLE shEcad cells
Calb FLC – affects C. albicans growth with fluconazole. C. albicans CaCi-2 + fluconazole, Alamar Blue growth, 48 h. growth inhibition, % (concentration not given with the values). actives 0.57% (n = 300,000). AID 1979;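 active means growth inhibition above about 58% in most replicates, limit read from the data, passing the limit was not always enough; inconclusive means exactly half the replicates above a set limit; inactive means most replicates below a set limit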;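 further: all wells also contain fluconazole at 8 µg/ml as a sub-toxic cotreatment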
A number is an active result; i = inactive; ? = inconclusive; nt = no result shown. The list is not random: actives were taken first. Their share in the collection is about 3.1%.

SMILES | T cruzi repl | PolyA inh | Beta apoptosis | HIF act | CSC inhib | Calb FLC
CC(=O)Nc1nonc1NC(C)=O | i | i | i | i | i | i
Cc1cccc(C)c1NC(=O)CNC(=O)c1cn(-c2ccccc2)nc1-c1ccccc1 | i | i | nt | i | i | i
Cc1ccccc1OCC(=O)N/N=C/c1ccc([N+](=O)[O-])o1 | 61 | i | i | i | i | i
COc1ccc(N2CCN(C(=O)COC(=O)CNC(=O)c3cccc(OC(F)F)c3)CC2)cc1 | nt | nt | i | nt | nt | nt
O=C1CN(C(=O)c2ccccc2F)C(c2ccc(F)cc2)c2cc(Br)ccc2N1 (stereo unspecified) | i | i | i | i | i | i
COc1cc(NC(=O)c2ccco2)c(C(=O)OCC(=O)c2c[nH]c3ccccc23)cc1OC | i | i | i | i | 82.8 | i
CCN1CCN(Cc2ccc(NC(=O)c3ccc(C)c(NC(=O)c4ccc5n[nH]nc5c4)c3)cc2C(F)(F)F)CC1 | i | i | i | i | nt | i
COC(C(=O)Nc1ccnn1C1CCN(C(=O)c2cccc(F)c2)CC1)c1ccccc1 (stereo unspecified) | i | i | i | i | i | i
COC(=O)/C(C#N)=C(/Nc1ccc(F)c(Cl)c1)C(F)(F)F | i | i | i | i | i | i
CC(C)CNC(=O)COC(=O)c1c2c(nc3ccccc13)/C(=C/c1cccs1)CC2 | i | i | 77.7 | i | i | i
COc1cc(/C=C2/CC/C(=C/c3ccc(O)c(OC)c3)C2=O)ccc1O | i | 61.4 | i | i | i | i
CCOc1ccc(CN2CCN(Cc3cccc4nonc34)CC2CCO)cc1 (stereo unspecified) | 59.9 | i | i | i | i | i
COc1cccc(-c2nc(N3CCN(C)CC3)c3ccccc3n2)c1O | 55 | i | i | i | i | i
CNc1nc(C)c([N+](=O)[O-])c(Nc2ccc(OC)cc2)n1 | i | i | i | i | i | i
Cc1ccsc1C(=O)OCC(=O)Nc1sccc1C(N)=O | i | i | nt | i | i | 96
NC(N)=NC(N)=Nc1ccc(SC(F)(F)F)cc1 | i | i | 116 | i | i | i
CN1CCN(NC(=O)CN2C(=O)S/C(=C\c3c(Cl)cccc3Cl)C2=O)CC1 | i | i | i | i | i | i
COc1ccc(C(=O)c2c(C(F)(F)F)oc3c2C(=O)c2ccccc2C3=O)cc1 | ? | i | 115 | i | 106 | i
COc1ccc(Cc2nc(-c3ccc(NC(=O)c4cccnc4)cc3)no2)cc1 | i | i | 107 | i | i | i
Brc1csc(/C=N/Nc2nc3ccccc3s2)c1 | i | i | i | i | i | i
Cc1nn(C)c(C)c1/C=C/C(=O)c1ccc(Cl)cc1Cl | i | i | i | i | i | 92.2
FC(F)(F)c1cccc(NC(=S)NNC(=S)Nc2ccc(Cl)cc2)c1 | 56 | i | i | i | 132 | i
Cc1ccsc1/C=C(\C(=O)c1ccc(OC(C)C)cc1)c1nc2ccccc2o1 | 67.9 | i | i | i | i | i
CCOc1cc(/C=N/Nc2cc(C)nc(-n3nc(C)cc3C)n2)ccc1O | i | i | 98.5 | i | i | i
CCN(CC)CCn1c(NC(=O)c2ccc(C)cc2)nc2ccccc21 | i | i | i | i | i | i
SMILES | T cruzi repl | PolyA inh | Beta apoptosis | HIF act | CSC inhib | Calb FLC
CCCOC(=O)c1ccc(Oc2c(-c3ccc(O)cc3O)n[nH]c2C)cc1 | i | i | i | i | 117 | i
O=C(NNC(=O)C1CCN(Cc2ccc(Cl)c(Cl)c2)CC1)c1cccs1 | i | i | i | i | i | i
Cc1nnsc1C(=O)NC1CCCc2c1cnn2-c1ccc(C(C)(C)C)cc1 (stereo unspecified) | 56.4 | i | 75.3 | i | i | i
COc1ccc(C(CCN2CCCCC2)c2c(OC)cc(OC)c3c(-c4ccccc4)cc(=O)oc23)cc1 (stereo unspecified) | i | i | 86.3 | i | i | i
CC1(C)CC(=O)C2=C(C1)OC1=C(C(=O)CC(C)(C)C1)C2c1ccc(O)cc1O | i | i | 102 | i | i | i
Cc1ccc(F)c(NC(=O)/C(C#N)=C(\O)c2ccc(C(C)(C)C)cc2)c1 | i | i | i | i | 79 | i
O=C1C=C(Nc2ccc(F)cc2)c2ccccc2C1=O | nt | nt | 106 | nt | 112 | nt
CCOc1cc(CN2CCCC(N3CCc4ccccc4C3)C2)ccc1O (stereo unspecified) | i | i | nt | i | nt | i
CC(C)(C)OC(=O)N1CCC2(CC1)Oc1ccc(Cl)cc1C(=O)C21CC(c2ccc(Cl)cc2)=NO1 (stereo unspecified) | i | i | i | i | i | i
CCOc1ccc2c(c1)C(C)=CC(C)(C)N2S(=O)(=O)c1ccc(F)cc1 | i | i | nt | i | i | i
O=C(c1ccc(OC2CCN(Cc3ccc(F)cc3)CC2)cc1)N1CCCC1 | i | i | i | 52.6 | i | i
COC(=O)c1cccc(Cn2nc(C)c([N+](=O)[O-])c2C)c1 | i | i | i | i | i | i
O=C(NCCCN1CCOCC1)c1ccc(Sc2ccc(Br)cc2)c([N+](=O)[O-])c1 | i | i | i | i | 76 | i
CCOc1cc(NC(=S)NCc2ccccc2)c(OCC)cc1NC(=O)C(C)C | i | i | i | i | i | i
CCC(=O)NC(c1cccs1)c1ccc2cccnc2c1O (stereo unspecified) | 78 | i | 107 | 196 | 106 | 101
Cc1ccc(NC(=O)Cn2cnc3c(=O)n(C)c(=O)n(C)c32)c(C)c1 | i | i | i | ? | nt | i
CCn1c(NC(C)=O)nc2ccccc21 | i | i | i | i | i | i
CC(C)(C)OC(=O)C[C@@H]1C/C=C\C[C@H](CC(=O)N[C@@H](CO)Cc2ccccc2)C(=O)N[C@H](C(C)(C)C)COC1=O | nt | nt | i | nt | i | nt
CC(=O)Nc1ccc(Nc2cc(C)nc3c(-c4ccccc4)cnn23)cc1 | nt | nt | i | nt | i | nt
CC(=O)NCCn1c(SCc2ccccc2C)nc2ccccc2c1=O | i | i | i | i | i | i
